Experimental data as given in ChEMBL document CHEMBL1122506, “Cardiac-slowing amidines containing the 3-thioindone group. Potential antianginal agents” (1983).

Experiments:
Canis familiaris [1] = experiment: Change in heart rate at the above D50 dose in conscious dogs; type: functional, Canis lupus familiaris
Method in brief: (§1)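 Triazine tachycardia in conscious dogs: carotid artery and jugular vein catheterized with heparinized saline; 18 h after surgery, triazine vasodilator U20388 12 mg/kg po; about 1 h later, dog in sling with arterial pressure and ECG monitored. Test agent infused iv at 0.8 (mg/kg)/min to 30 mg/kg total. D50 = dose giving 50% of maximal slowing in that animal; ΔHR50 = heart-rate change at D50; CS index = %ΔHR50/D50.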

Canis familiaris [2] = species on record: Canis familiaris; experiment: Relative activity (fraction of the most active compound 24) was determined; type: functional, Canis lupus familiaris
Canis familiaris [3] = experiment: Dose required to achieve 50 % of maximal cardiac slowing in triazine tachycardia test in conscious dog; type: functional, Canis lupus familiaris; method in brief: as §1
Canis familiaris [4] = experiment: Myocardial depression rating in anesthetized, ganglion-blocked dog; Weak activity.
Canis familiaris [5] = species on record: Canis familiaris; experiment: Cardiac slowing index was measured for potency and efficacy; type: functional, Canis lupus familiaris; method in brief: as §1
Canis familiaris [6] = species on record: Canis familiaris; experiment: Percent decrease from initial heart rate (percent delta HR50/HR0 x 100) in dogs; type: functional, Canis lupus familiaris; method in brief: as §1
Canis familiaris [7] = experiment: Myocardial depression in anesthetized, ganglion-blocked dog; Moderate activity.
Canis familiaris [8] = experiment: Evaluated for the heart rate at dose 2.5 mg/kg in 4 animals by aminophylline-induced sinus tachycardia test; type: functional, Canis lupus familiaris
Canis familiaris [9] = experiment: Evaluated for the heart rate at dose 5.0 mg/kg in 4 animals by aminophylline-induced sinus tachycardia test; type: functional, Canis lupus familiaris
Canis familiaris [10] = experiment: Evaluated for the heart rate at dose 1.0 mg/kg in 4 animals by aminophylline-induced sinus tachycardia test; type: functional, Canis lupus familiaris
Canis familiaris [11] = experiment: Evaluated for the heart rate at dose 1.0 mg/kg in 4 animals by glucagon-induced tachycardia test; type: functional, Canis lupus familiaris
Canis familiaris [12] = experiment: Evaluated for the heart rate at dose 2.5 mg/kg in 4 animals by glucagon-induced tachycardia test; type: functional, Canis lupus familiaris
Canis familiaris [13] = experiment: Evaluated for the heart rate at dose 0.5 mg/kg in 4 animals by poldine tachycardia test; type: functional, Canis lupus familiaris
Method in brief: (§2)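 Poldine tachycardia: dogs prepared surgically as in the triazine method; poldine methyl sulfate 0.5 mg/kg iv, then 30 min later test agent in increasing doses (0.5/1.0/2.5 mg/kg) at 30-min intervals; read-out is the maximum percent decrease in heart rate at each dose.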

Canis familiaris [14] = experiment: Evaluated for the heart rate at dose 1.0 mg/kg in 4 animals by poldine tachycardia test; type: functional, Canis lupus familiaris; method in brief: as §2
Canis familiaris [15] = experiment: Evaluated for the heart rate at dose 2.5 mg/kg in 4 animals by poldine tachycardia test; type: functional, Canis lupus familiaris; method in brief: as §2

Row | SMILES | Delta HR50 (Canis familiaris [1]) | Relative activity (Canis familiaris [2]) | D50 (Canis familiaris [3]) | MD (Canis familiaris [4]) | CS index (Canis familiaris [5]) | Delta HR50 (Canis familiaris [6]) | MD (Canis familiaris [7]) | Max decrease in heart rate (Canis familiaris [8]) | Max decrease in heart rate (Canis familiaris [9]) | Max decrease in heart rate (Canis familiaris [10]) | Max decrease in heart rate (Canis familiaris [11]) | Max decrease in heart rate (Canis familiaris [12]) | Max decrease in heart rate (Canis familiaris [13]) | Max decrease in heart rate (Canis familiaris [14]) | Max decrease in heart rate (Canis familiaris [15])
1 | CN1CCC/C1=N\CCSc1cn(CC2CC2)c2ccccc12 | -60 beats min-1 | 0.57 | 1.4 mg/kg | 2.5 | 18.2 | 25.5% |  |  |  |  |  |  |  |  | 
2 | CCN1CC(CC/N=C2\CCCN2C)c2ccccc21 (configuration not stated) | -45 beats min-1 | 0.17 | 3.3 mg/kg | 2 | 5.6 | 18.4% |  |  |  |  |  |  |  |  | 
3 | CN1CCC/C1=N\CCCCSc1c[nH]c2ccccc12 | -42 beats min-1 | 0.31 | 2 mg/kg |  | 10 | 20% | 3 |  |  |  |  |  |  |  | 
4 | CN1CCC/C1=N\CCSc1c[nH]c2ccc(Cl)cc12 | -32 beats min-1 | 0.14 | 3.5 mg/kg | 2 | 4.6 | 16.2% |  |  |  |  |  |  |  |  | 
5 | C=CCCn1cc(SCC/N=C2\CCCN2C)c2ccccc21 | -33 beats min-1 | 0.46 | 1.1 mg/kg |  | 14.7 | 16.2% | 3 |  |  |  |  |  |  |  | 
6 | CC(C)n1cc(SCC/N=C2\CCCN2C)c2ccccc21 | -31 beats min-1 | 0.6 | 1 mg/kg | 2 | 19.1 | 19.1% |  | 33% | 47% | 16% | 23% | 39% | 15% | 38% | 55%
7 | CN1CCC/C1=N/CCc1cn(Cc2ccccc2)c2ccccc12 | -52 beats min-1 | 0.29 | 2.6 mg/kg |  | 9.3 | 24.3% |  |  |  |  |  |  |  |  | 
8 | CN1CCC/C1=N\CCSc1cn(C2CCCC2)c2ccccc12 | -40 beats min-1 | 0.24 | 2.7 mg/kg |  | 7.8 | 21% | 3 |  |  |  |  |  |  |  | 
9 | CCc1ccc2[nH]cc(SCC/N=C3\CCCN3C)c2c1 | -21 beats min-1 | 0.06 | 8.6 mg/kg |  | 1.8 | 15.5% |  |  |  |  |  |  |  |  | 
10 | Cc1[nH]c2ccc(Cl)cc2c1SCC/N=C1\CCCN1C | -33 beats min-1 | 0.23 | 2.3 mg/kg |  | 7.5 | 17.2% | 3 |  |  |  |  |  |  |  | 
11 | C=CCn1cc(CC/N=C2/CCCN2C)c2ccccc21 | -26 beats min-1 | 0.38 | 1.2 mg/kg |  | 12.2 | 14.7% |  |  |  |  |  |  |  |  | 
12 | CN1CCC/C1=N/CCCSc1c[nH]c2ccccc12 | -46 beats min-1 | 0.17 | 3.8 mg/kg |  | 5.4 | 20.4% | 3 |  |  |  |  |  |  |  | 
13 | COc1ccc2[nH]cc(SCC/N=C3\CCCN3C)c2c1 | -39 beats min-1 | 0.24 | 2.3 mg/kg | 2 | 7.7 | 17.8% |  |  |  |  |  |  |  |  | 
14 | COCCn1cc(SCC/N=C2\CCCN2C)c2ccccc21 | -33 beats min-1 | 0.37 | 1.5 mg/kg |  | 11.7 | 17.6% | 2.5 |  |  |  |  |  |  |  | 
15 | Cc1[nH]c2ccccc2c1SCCNC1=NCCN1C | -37 beats min-1 | 0.23 | 2.6 mg/kg | 2.5 | 7.5 | 19.5% |  |  |  |  |  |  |  |  | 
16 | Cc1c(SCC/N=C2\CCCN2C)c2ccccc2n1C | -21 beats min-1 | 0.43 | 0.9 mg/kg |  | 13.9 | 12.5% | 3.5 |  |  |  |  |  |  |  | 
17 | CN1CCCC/C1=N\CCSc1c[nH]c2ccccc12 | -51 beats min-1 | 0.23 | 3 mg/kg | 2.5 | 7.5 | 22.4% |  |  |  |  |  |  |  |  | 
18 | CC(CSc1c[nH]c2ccccc12)/N=C1\CCCN1C (configuration not stated) | -46 beats min-1 | 0.28 | 2.7 mg/kg |  | 8.9 | 24% | 3.5 |  |  |  |  |  |  |  | 
19 | C#CCn1c(C)c(SCC/N=C2\CCCN2C)c2ccccc21 | -20 beats min-1 | 0.11 | 5.5 mg/kg |  | 3.4 | 18.5% |  |  |  |  |  |  |  |  | 

Row | SMILES | Delta HR50 (Canis familiaris [1]) | Relative activity (Canis familiaris [2]) | D50 (Canis familiaris [3]) | MD (Canis familiaris [4]) | CS index (Canis familiaris [5]) | Delta HR50 (Canis familiaris [6]) | MD (Canis familiaris [7]) | Max decrease in heart rate (Canis familiaris [8]) | Max decrease in heart rate (Canis familiaris [9]) | Max decrease in heart rate (Canis familiaris [10]) | Max decrease in heart rate (Canis familiaris [11]) | Max decrease in heart rate (Canis familiaris [12]) | Max decrease in heart rate (Canis familiaris [13]) | Max decrease in heart rate (Canis familiaris [14]) | Max decrease in heart rate (Canis familiaris [15])
20 | C=C(C)Cn1cc(SCC/N=C2\CCCN2C)c2ccccc21 | -42 beats min-1 | 0.14 | 4.4 mg/kg | 2.5 | 4.5 | 20% |  |  |  |  |  |  |  |  | 
21 | CN1CCN=C1NCCSc1c[nH]c2ccccc12 | -38 beats min-1 | 0.22 | 2.9 mg/kg | 2 | 6.9 | 19.9% |  |  |  |  |  |  |  |  | 
22 | C#CCn1cc(CC/N=C2/CCCN2C)c2ccccc21 | -47 beats min-1 | 0.46 | 1.5 mg/kg |  | 14.9 | 22.3% | 3 |  |  |  |  |  |  |  | 
23 | Cc1[nH]c2ccccc2c1SCC/N=C1\CCCCN1C | -24 beats min-1 | 0.22 | 2 mg/kg |  | 7.1 | 14.3% | 3 |  |  |  |  |  |  |  | 
24 | CN1CCN=C1NCCc1c[nH]c2ccccc12 | -47 beats min-1 | 0.06 | 9.7 mg/kg | 2 | 2.1 | 20.5% |  |  |  |  |  |  |  |  | 
25 | CN1CCC/C1=N\CCSc1cn(Cc2ccco2)c2ccccc12 | -42 beats min-1 | 0.27 | 2.6 mg/kg |  | 8.6 | 22.4% | 3.5 |  |  |  |  |  |  |  | 
26 | CN1CCC/C1=N/CCc1c[nH]c2ccccc12 | -28 beats min-1 | 0.15 | 3.4 mg/kg | 2 | 4.7 | 16% |  |  |  |  |  |  |  |  | 
27 | CC(=NCCSc1c[nH]c2ccccc12)N(C)C | -50 beats min-1 | 0.36 | 2 mg/kg | 2 | 11.5 | 23% |  |  |  |  |  |  |  |  | 
28 | C#CCn1cc(SCC/N=C2\CCCN2C)c2ccccc21 | -46 beats min-1 | 0.61 | 1.1 mg/kg | 2.5 | 19.6 | 21.6% |  |  |  |  |  |  |  |  | 
29 | CN1CCC/C1=N\CCSc1cn(Cc2ccccc2)c2ccccc12 |  |  |  |  |  |  | 3 |  |  |  |  |  |  |  | 
30 | CN1CCCCC/C1=N\CCSc1c[nH]c2ccccc12 | -38 beats min-1 | 0.04 | 14.1 mg/kg |  | 1.3 | 18.5% |  |  |  |  |  |  |  |  | 
31 | c1ccc2c(SCCNC3=NCCC3)c[nH]c2c1 | -51 beats min-1 | 0.19 | 3.7 mg/kg |  | 6.2 | 23% |  |  |  |  |  |  |  |  | 
32 | CN1CCCN=C1NCCSc1c[nH]c2ccccc12 | -38 beats min-1 | 0.1 | 6.4 mg/kg |  | 3.1 | 20% |  |  |  |  |  |  |  |  | 
33 | C=CCn1cc(SCC/N=C2\CCCN2C)c2ccccc21 | -52 beats min-1 | 0.69 | 1 mg/kg | 2 | 22.2 | 22.2% |  |  |  |  |  |  |  |  | 
34 | CCn1cc(SCCCC/N=C2\CCCN2C)c2ccccc21 | -33 beats min-1 | 0.71 | 0.7 mg/kg |  | 22.8 | 16% | 3.5 |  |  |  |  |  |  |  | 
35 | c1ccc(N2CCC/C2=N\CCSc2c[nH]c3ccccc23)cc1 | -40 beats min-1 | 1 | 0.6 mg/kg | 2.5 | 32 | 19.2% |  |  |  |  |  |  |  |  | 
36 | C=CCN1CCC/C1=N\CCSc1c[nH]c2ccccc12 | -22 beats min-1 | 0.55 | 0.7 mg/kg |  | 17.7 | 12.4% |  |  |  |  |  |  |  |  | 
37 | CN1CCC/C1=N\CCSc1cn(C2C=CCCC2)c2ccccc12 (configuration not stated) | -52 beats min-1 | 0.34 | 1.9 mg/kg |  | 10.9 | 20.8% | 3.5 |  |  |  |  |  |  |  | 
